Reference: ChEMBL document CHEMBL3763093, “The molecular structure of thio-ether fatty acids influences PPAR-dependent regulation of lipid metabolism” (Bioorg Med Chem, 2016)
Activity calls are given as the source filed them. No cut-off for these calls is given here.

Columns and labels:
[1] = Effect on fatty acid composition in human myotubes assessed as intracellular SFA level at 10 uM after 96 hrs (Rvb= 36.16%); assay type: functional
Summary of the method: (§1)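 Differentiated human myotubes (7 days) treated 96 h with 10 or 30 μM compound or DMSO 0.1% (two controls). Cells washed, harvested, lipids extracted and methylated (methanol, sulfuric acid, 90 °C, 1 h); FA methyl esters quantified by GC with C21:0 internal standard, peaks confirmed by standards and GC/MS; values as mol % of intracellular fatty acids.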

[2] = Effect on fatty acid composition in human myotubes assessed as intracellular MUFA level at 10 uM after 96 hrs (Rvb= 41.04%); assay type: functional; summary of the method: as §1
[3] = Effect on fatty acid composition in human myotubes assessed as intracellular TTA level at 10 uM after 96 hrs; assay type: functional; summary of the method: as §1
[4] = Effect on fatty acid composition in human myotubes assessed as intracellular PUFA n-3 level at 10 uM after 96 hrs (Rvb= 7.47%); assay type: functional; summary of the method: as §1
[5] = Effect on fatty acid composition in human myotubes assessed as intracellular PUFA n-9 level at 10 uM after 96 hrs (Rvb= 1.78%); assay type: functional; summary of the method: as §1
[6] = Effect on fatty acid composition in human myotubes assessed as intracellular MUFA level at 30 uM after 96 hrs (Rvb= 41.04%); assay type: functional; summary of the method: as §1
[7] = target: T1, Peroxisome proliferator-activated receptor (Homo sapiens) (UniProt P37231+Q07869+Q03181); test: Agonist activity at PPAR in human myotubes assessed as CD36 mRNA expression at 30 uM after 96 hrs by qPCR analysis relative to control
Summary of the method: (§2)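 Myotubes from satellite cells of abdominal muscle biopsies of healthy donors, differentiated 7 days, then exposed 96 h to test lipids (30 μM) vs DMSO 0.1%. Total RNA isolated (RIN ≥7), reverse transcribed, real-time PCR with gene-specific primers; expression expressed relative to DMSO control.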

[8] = Effect on fatty acid composition in human myotubes assessed as intracellular PUFA n-3 level at 30 uM after 96 hrs (Rvb= […]); assay type: functional; summary of the method: as §1
[9] = Effect on protein level in human myotubes at 10 to 30 uM; assay type: ADME
[10] = Effect on fatty acid composition in human myotubes assessed as change in intracellular SFA level at 10 uM after 96 hrs relative to DMSO control; assay type: functional; summary of the method: as §1
Homo sapiens [11] = species: Homo sapiens; test: Induction of fatty acid oxidation in human myotubes using [14C]oleic acid as substrate preincubated for 96 hrs followed by substrate addition incubated for 4 hrs by liquid scintillation analysis; assay type: functional
Summary of the method: (§3)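 Myotubes differentiated 7 days were pretreated 96 h with 10 or 30 μM compound, 10 nM GW501516 or DMSO 0.1%, then given [1-14C]oleic acid (0.5 μCi/mL, 100 μM) in DPBS with HEPES 10 mM and L-carnitine 1 mM, 4 h at 37 °C. Trapped CO2 and cell-associated label counted by scintillation; uptake = CO2 + CA; Bradford protein; % of DMSO basal; n = 8–15.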

[12] = Effect on fatty acid composition in human myotubes assessed as change in intracellular MUFA level at 30 uM after 96 hrs relative to DMSO control; assay type: functional; summary of the method: as §1
[13] = Effect on fatty acid composition in human myotubes assessed as intracellular TTA level at 30 uM after 96 hrs; assay type: functional; summary of the method: as §1
[14] = Effect on fatty acid composition in human myotubes assessed as change in intracellular MUFA level at 10 uM after 96 hrs relative to DMSO control; assay type: functional; summary of the method: as §1
[15] = Effect on fatty acid composition in human myotubes assessed as intracellular PUFA n-6 level at 30 uM after 96 hrs (Rvb= 13.41%); assay type: functional; summary of the method: as §1
[16] = Effect on fatty acid composition in human myotubes assessed as intracellular PUFA n-6 level at 10 uM after 96 hrs (Rvb= 13.41%); assay type: functional; summary of the method: as §1
[17] = target: T1, Peroxisome proliferator-activated receptor (Homo sapiens); test: Agonist activity at PPAR in human myotubes assessed as ANGPTL4 mRNA expression at 30 uM after 96 hrs by qPCR analysis relative to control; summary of the method: as §2
Homo sapiens [18] = species: Homo sapiens; test: Effect on intracellular [14C]oleic acid uptake in human myotubes at 10 to 30 uM preincubated for 96 hrs followed by substrate addition incubated for 4 hrs by liquid scintillation analysis; assay type: functional, cell-based; summary of the method: as §3
[19] = Effect on fatty acid composition in human myotubes assessed as change in intracellular SFA level at 30 uM after 96 hrs relative to DMSO control; assay type: functional; summary of the method: as §1
[20] = Effect on fatty acid composition in human myotubes assessed as intracellular SFA level at 30 uM after 96 hrs (Rvb= 36.16%); assay type: functional; summary of the method: as §1
[21] = target: T1, Peroxisome proliferator-activated receptor (Homo sapiens); test: Agonist activity at PPAR in human myotubes assessed as CPT1A mRNA expression at 30 uM after 96 hrs by qPCR analysis relative to control; summary of the method: as §2
[22] = Effect on fatty acid composition in human myotubes assessed as intracellular dTTA level at 30 uM after 96 hrs; assay type: functional; summary of the method: as §1
[23] = target: T1, Peroxisome proliferator-activated receptor (Homo sapiens); test: Agonist activity at PPAR in human myotubes assessed as FABP3 mRNA expression at 30 uM after 96 hrs by qPCR analysis relative to control; summary of the method: as §2
[24] = Effect on fatty acid composition in human myotubes assessed as intracellular PUFA n-9 level at 30 uM after 96 hrs (Rvb= 1.78%); assay type: functional; summary of the method: as §1
[25] = Effect on fatty acid composition in human myotubes assessed as intracellular dTTA level at 10 uM after 96 hrs; assay type: functional; summary of the method: as §1
[26] = Induction of fatty acid oxidation in human myotubes using [14C]oleic acid as substrate at 30 uM preincubated for 96 hrs followed by substrate addition incubated for 4 hrs by liquid scintillation analysis relative to control; assay type: functional; summary of the method: as §3
[27] = Effect on total fatty acid level in human myotubes assessed as per mg of protein at 10 to 30 uM; assay type: ADME

SMILES: CCCCCCCCCCCCCCSCC(=O)O [TETRADECYLTHIOACETIC ACID]
- Activity [1]: 26.24 mol%
- Activity [2]: 35.09 mol%
- Activity [3]: 13.02 mol%
- Activity [4]: 7.86 mol%
- Activity [5]: 2.2 mol%
- Activity [6]: 28.44 mol%
- Activity [7]: Active
- Activity [8]: 6.62 mol%
- Activity [9]: Non-toxic
- Activity [10]: -27.2%
- Activity (Homo sapiens [11]): Dose-dependent effect
- Activity [12]: -30.8%
- Activity [13]: 31.81 mol%
- Activity [14]: -14.6%
- Activity [15]: 11.78 mol%
- Activity [16]: 14.34 mol%
- fold change (FC) [17]: < 20
- Activity (Homo sapiens [18]): inactive
- Activity [19]: -49.4%
- Activity [20]: 18.25 mol%
- fold change (FC) [21]: 5
- Activity [22]: 1.28 mol%
- Activity [23]: Active
- Activity [24]: 1.73 mol%
- Activity [25]: 1.11 mol%
- fold change (FC) [26]: 3
- Activity [27]: Non-toxic
